According to article PMC2806602 (The Journal of neuroscience : the official journal of the …, 2009):
Numbering of substitutions follows the chain as printed.

How the values were obtained:
GluRδ2^Lc = target: T1, GluRδ2^Lc (Rattus norvegicus, UniProt Q63226, A654T); assay type: cell-based; conditions: for spontaneously active current relative to baseline with Ba^2+: 0.5 mM Ba^2+ exchanged with 0.5 mM of the divalent cation
T1 sequence (Q63226 24-1007 A654T): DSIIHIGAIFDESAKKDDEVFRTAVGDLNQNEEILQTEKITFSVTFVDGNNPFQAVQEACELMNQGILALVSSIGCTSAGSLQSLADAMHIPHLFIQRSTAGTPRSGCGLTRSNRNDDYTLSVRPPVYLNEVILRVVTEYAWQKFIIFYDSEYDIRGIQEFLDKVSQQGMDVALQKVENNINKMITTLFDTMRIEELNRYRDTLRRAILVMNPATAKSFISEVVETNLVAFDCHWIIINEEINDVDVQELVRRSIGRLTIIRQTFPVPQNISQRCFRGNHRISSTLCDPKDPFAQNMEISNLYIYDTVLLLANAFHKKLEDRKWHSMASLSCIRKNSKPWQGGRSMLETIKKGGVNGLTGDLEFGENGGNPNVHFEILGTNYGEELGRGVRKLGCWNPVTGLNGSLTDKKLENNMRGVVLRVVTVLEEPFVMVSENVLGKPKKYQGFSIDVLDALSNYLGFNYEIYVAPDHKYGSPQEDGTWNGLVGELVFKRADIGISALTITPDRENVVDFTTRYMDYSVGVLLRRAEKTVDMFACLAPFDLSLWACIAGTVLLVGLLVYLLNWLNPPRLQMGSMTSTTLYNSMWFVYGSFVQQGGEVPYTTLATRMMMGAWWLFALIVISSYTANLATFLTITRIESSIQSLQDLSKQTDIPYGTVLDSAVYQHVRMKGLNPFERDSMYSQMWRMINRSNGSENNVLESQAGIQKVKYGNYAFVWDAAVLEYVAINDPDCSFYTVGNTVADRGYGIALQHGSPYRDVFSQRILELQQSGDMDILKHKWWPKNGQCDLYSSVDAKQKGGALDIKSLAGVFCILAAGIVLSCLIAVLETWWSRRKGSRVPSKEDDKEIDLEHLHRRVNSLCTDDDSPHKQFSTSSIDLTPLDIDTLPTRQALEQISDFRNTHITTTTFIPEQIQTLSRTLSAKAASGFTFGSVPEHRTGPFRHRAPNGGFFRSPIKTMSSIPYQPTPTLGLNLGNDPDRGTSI

GluRδ2^Wt = target: T2, GluRδ2^Wt (Rattus norvegicus, UniProt Q63226); test: Two-electrode voltage-clamp recordings in Xenopus oocytes expressing GluRδ2^Wt; assay type: cell-based; conditions: 0.5 mM Ba^2+ exchanged with 0.5 mM of the divalent cation
T2 sequence (Q63226 24-1007): T1 sequence (Q63226 24-1007 A654T) with T631A
How it was run: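 Oocytes injected with wild-type receptor cRNA the day after excision and collagenase treatment. Two-electrode voltage clamp at −40 mV and 23°C, 24–72 h post-injection. Bath: 90 mM NaCl, 3 mM KCl, 0.5 mM BaCl2, 10 mM HEPES, pH 7.6. Ba2+ was replaced by 0.5 mM Mg2+, Zn2+, Mn2+, Sr2+ or Ca2+, or Ca2+ was raised stepwise. Choline or NMDG chloride kept osmolarity and Cl− constant. Baseline was current without Ca2+.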

| spontaneously active current relative to baseline with Ba^2+ (GluRδ2^Lc) | effect of divalent cation on currents at GluRδ2^Wt (GluRδ2^Wt) | modulation of GluRδ2^Lc currents by extracellular Na^+ (GluRδ2^Lc; current-voltage relationship at 0, 30, 60, 90 mM Na^+, -60 to +30 mV) | Compound |
| --- | --- | --- | --- |
| 1.33 ± 0.05 | no changes were observed |  | [Sr+2] [Sr^2+] |
| 1.33 ± 0.02 | no changes were observed |  | [Zn+2] [Zn^2+] |
| 1.06 ± 0.01 |  |  | [Mg+2] [Mg^2+] |
| 2.66 ± 0.13 | no changes were observed |  | [Mn+2] [Mn^2+] |
|  |  | does not modulate GluRδ2 | [Na+] [Na^+] |
